# From ChEMBL document CHEMBL4513216, “Probing the Open Global Health Chemical Diversity Library for Multistage-Active Starting Points for Next-Generation Antimalarials” (ACS Infect Dis, 2020)
# Test: Toxicity liver stage against HepG2, at 10uM
# Assay type: cell-based
# Set-up: test concentration 10 uM, cell line HepG2-A16-CD81EGFP
# Conditions: human, HepG2-A16-CD81EGFP cells; read-out: INHIBITION
# Outline: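 Uninfected HepG2-A16-CD81EGFP cells, 3 × 10^3 per well, 1536-well, plated on prespotted compound at 10 μM final, parasite-free screening media added to match infected plates; puromycin 10 μM positive, DMSO 0.5% negative; run in parallel with 48 h PbLuc assay at 37 °C, 5% CO2; viability by CellTiter-Glo luminescence, normalized to controls.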
row,SMILES,cytotoxicity at 10 µM [%]
1,COc1ccc(CNC2(Cc3cc(CC(C)C)on3)COC2)cc1,4.71
2,CCN(CC)CCNC(=O)CCc1c(C)nn(-c2ccccc2Cl)c1C,-0.61
3,COCC(=O)N1CC2=CC(C)(C)COc3ccc(OC)c(c32)C1,-2.59
4,CC(C)[C@H](NC(=O)NC1CCS(=O)(=O)C1)C(=O)NCc1ccccc1 (stereo not given in full),7.39
5,COc1c[nH]c(C(=O)N2CCN(c3ccccc3)CC2)cc1=O,0.0868
6,O=C(Nc1cccnc1-n1cc(Cl)cn1)C1CCCC1,-43.3
7,O=C1CSC(c2cccnc2)c2c(n(C3CCOCC3)[nH]c2=O)N1 (stereo not given),-7.95
8,NC(=O)C1CCN(c2nc3nccc(-c4cccnc4)c3c(=O)[nH]2)CC1,12.1
9,CN(C(=O)Cn1nc(-c2ccccc2Cl)ccc1=O)C1CCS(=O)(=O)C1 (stereo not given),1.96
10,Cc1ccc2c(ccn2CC(=O)NC[C@@H]2CCCN3CCCC[C@H]23)c1,0.097
11,CCn1nc(C)c2c1cnn2CCNS(=O)(=O)Cc1ccccc1,9.6
12,C=Cn1ncc(CN2CCC(c3ncc(Cl)cc3S(C)(=O)=O)CC2)c1C,6.29
13,Cc1nn(C)c(C)c1-c1ccc(=O)n(C(C)C(=O)NC2CCCCC2)n1 (stereo not given),1.94
14,Cc1cc(-c2cnc(N3CCN(C)CC3)nc2C(C)C)on1,-5.97
15,COCCNc1ncc(-c2cc(C)no2)c(-c2ccco2)n1,13.4
16,COCCn1cnc2c(F)cc(Br)cc2c1=O,-0.62
17,CCN(CC)C(=O)c1cnc(Sc2nccn2C)c(Cl)c1,-61.1
18,Cn1nc(C(=O)NCc2ccc(OC3CCCCC3)nc2)ccc1=O,21.3
19,Cc1ccc(C(=O)NC2CCN(S(C)(=O)=O)CC2)c(=O)[nH]1,15.7
20,Cc1nc(C2NC3(CCCC3)C(=O)N2CC2CC2)cs1 (stereo not given),-6.09
21,COc1cc2c(cc1CNC(=O)Cc1cc(C)on1)OC(C)C2 (stereo not given),5.38
22,CCc1nc(CN(C)CC(=O)OC(C)(C)C)cs1,3.91

row,SMILES,cytotoxicity at 10 µM [%]
1,Cc1ccccc1-n1cnnc1SCC1CCCCO1 (stereo not given),11.8
2,CN(C)C(=O)c1ccccc1NCCCOc1cccc(C#N)c1,4.52
3,COCc1nc(C(=O)N2CCN(c3nccc(OC)n3)CC2)cs1,-7.68
4,CCc1nnc2n1CCN(Cc1csc(-c3ccccc3)n1)C2,-6.29
5,CC(C)C(=O)N1CCN(Cc2csc(-c3ccccn3)n2)CC1,-5.71
6,Cc1nc(C)n(CC2CCCN(Cc3nc(-c4ccco4)no3)C2)n1 (stereo not given),-11.5
7,CCN(C(=O)Cc1ccc(NC(=O)NC2CC2)cc1)c1ccccc1,7.84
8,CC(NCc1ccccn1)c1cc2c(cc1Br)OCCO2 (stereo not given),2.65
9,CN(Cc1ccsc1)C(=O)Nc1ccc(=O)n(C)c1,6.26
10,Cc1nn(C(C)C)c(C)c1S(=O)(=O)Nc1ccc(C(=O)O)cc1,15.2
11,O=C(NCCCF)Nc1ccc2nc(N3CCOCC3)oc2c1,2.77
12,COCCOCC(=O)NC(C#N)c1c(F)cccc1Cl (stereo not given),19.6
13,Cc1nc(CNC2CCN(Cc3ccccc3)C2)sc1C (stereo not given),2.86
14,CCc1nn(C)c2[nH]nc(NC(=O)c3cccnc3OCC(C)C)c12,3.94
15,O=C(CN(CC1CCC1)CC(F)(F)F)N1CCCC1,1.84
16,Cc1cc(C)cc(OCCC(=O)NC2CC(=O)N(C)C2)c1 (stereo not given),-1.68
17,COc1ccc(C2CCCCCN2Cc2nnc(C)o2)cc1 (stereo not given),-7.12
18,Cc1nc(C)c(CC(=O)N2CCC(Oc3ccccc3)CC2)c(=O)[nH]1,1.98
19,CCS(=O)(=O)CC(=O)NC(C)c1ccc(F)cc1F (stereo not given),1.73
20,CN(Cc1cccs1)C(=O)CN(C)C1CCc2ccccc21 (stereo not given),10.1
21,Cc1ccc(NC(=O)CSCc2cccnc2)nc1,-46.4
22,c1ccc(-c2noc(C3CCN(CCCn4cncn4)CC3)n2)cc1,-14.3

row,SMILES,cytotoxicity at 10 µM [%]
1,CCOCc1ccccc1NC(=O)NC1CCN(c2ncccn2)CC1,-4.78
2,Cn1cc(NC(=O)c2ccccn2)cc(Cl)c1=O,7.7
3,Cn1cc(-c2csc(N3CCN(C(=O)OC(C)(C)C)CC3)n2)cn1,23.2
4,Cc1csc(CN2C[C@@H]3CN(CC4CCOCC4)CCO[C@@H]3C2)n1,-109
5,Cc1cccc(COC[C@@]23CCC[C@@H]2CN(C(=O)Cc2ccco2)C3)n1,-109
6,O=C(c1c2c(N3CCCC3)ncnc2n2ccccc12)N1CCCC1,-70.7
7,COc1cc(C(C)=O)ccc1OC12CCCN(CC1)C2 (stereo not given),10.2
8,COCCC(=O)N1CCCCC1c1ccc(F)cc1 (stereo not given),-41.3
9,Cn1ccnc1C(=O)N1CCCC(Cn2cc(CO)nn2)C1 (stereo not given),-1.88
10,C1=CCN(c2nc(CC3CC3)nc3c2CCN(C2CCOCC2)CC3)C1,0.0776
11,CSc1cccc(CN2CCC(CCC(=O)Nc3ccccc3)CC2)c1,-2.48
12,Cc1nc(N2CCC3(CCCNC3=O)C2)nc2c1CCCC2 (stereo not given),-4.97
13,COc1ccc([C@@H]2C[C@H](NC(C)=O)C[C@H](CCc3ccccc3)O2)cn1,-3.13
14,Cc1noc(C)c1CN1CCCC1c1nc(-c2ccccc2)no1 (stereo not given),-39.2
15,CC(C)N1CCCCC1CCn1cnc2cc(C(F)(F)F)ccc2c1=O (stereo not given),-5.98
16,CNc1cc(C(=O)N(C)Cc2cc(-c3cccs3)n[nH]2)ccn1,-9.22
17,CCOc1ccc(C(C)Nc2ncnc3c2CCNC3)cc1OCC (stereo not given),-8.81
18,CCCc1cc(N2CCC(NC3CCS(=O)(=O)C3)CC2)nc(C)n1 (stereo not given),-6.65
19,Cc1ccc(CN2CCN(C3CCSCC3)CC2CCO)o1 (stereo not given),-3.96
20,COc1cc(C)sc1C(=O)N1CCCCC1c1ccccn1 (stereo not given),0.864
21,COc1cc(-c2cccc3c2OC(CN)C3)cc(OC)c1OC (stereo not given),-42.6
22,N#Cc1cccc(NC2CC(=O)N(C3Cc4ccccc4C3)C2)n1 (stereo not given),-141

row,SMILES,cytotoxicity at 10 µM [%]
1,Cc1nc(CC(=O)N(C)C2CCCN(CCc3ccccc3)C2)cs1 (stereo not given),3.13
2,CNC(=O)[C@@H]1C[C@H](N)CN1S(=O)(=O)c1cc(Cl)cc(Cl)c1O,1.68
3,CN1C[C@@H](NC(=O)c2cc(F)cc(F)c2)C[C@H]1C(=O)NCc1ncc[nH]1,-6.25
4,CCOc1cc(CN2CCCC2)ccc1Oc1cccc(C#N)n1,-1.83
5,COCCc1noc(CN(C)c2nc(C)cc(C)n2)n1,0.801
6,CCN(CC)S(=O)(=O)N1CCC(c2nccn2Cc2ccccn2)CC1,0.136
7,CN1C[C@H]2CNC[C@@]2(C(=O)N2CCN(c3ncccc3C#N)CC2)C1,2.12
8,Cc1cnn(CC2CCCN2c2ncnc3ccsc23)c1 (stereo not given),13.6
9,Cc1nc(C)n(CC2CCCN(Cc3ccccc3C#N)C2)n1 (stereo not given),-16.4
10,CC(C)(C)c1nc(CC(=O)N2CCCC(n3cncn3)C2)cs1 (stereo not given),-11.2
11,CC(=O)N1CCN(C(=O)NCc2cccnc2OC(C)C)CC1,-17.5
12,CCOc1ccc(C#N)cc1NCC(=O)NC(=O)Nc1ccccc1,-11.8
13,CCc1ccc(C(N)c2cccc(S(C)(=O)=O)c2)cc1 (stereo not given),-10.9
14,Cc1ccc(CCC(=O)N2CCCC(c3cc(C(N)=O)[nH]n3)C2)cc1 (stereo not given),-4.33
15,Cc1nccn1-c1cc(CNC(=O)CCNC(=O)C2CCCC2)ccn1,-2.06
16,COc1cccc(OCCNC(=O)CN2CCN(C)CC2C)c1 (stereo not given),-2.5
17,CC(c1nc(C2CC2)no1)N1CCN(CCOCC(F)(F)F)CC1 (stereo not given),-8.6
18,COCCNC(=O)C1(c2ccccc2C)CCOCC1,-9.04
19,Cc1nc(-c2ccsc2)ccc1C(=O)NCCN1CCOCC1,-10.2
20,CCn1ccnc1CN1CCN(Cc2ccc(C#N)cc2)CC1,-9.62
21,CC(C)c1nc2n(n1)CC(NCc1nnnn1C1CC1)CC2 (stereo not given),-1.4
22,CC(NC(=O)COc1ccc(F)cc1)c1nnc2n1CCCCC2 (stereo not given),-8.99

row,SMILES,cytotoxicity at 10 µM [%]
1,CCc1n[nH]c(C2CN(CCc3cccs3)CCO2)n1 (stereo not given),3.83
2,COc1cccc(CN2CCC(c3cc(O)nc(C)n3)C2)c1 (stereo not given),-0.542
3,c1cc(CN2CCO[C@H]3[C@H](OCCN4CCCC4)CC[C@@H]32)co1,6.49
4,c1cncc(OC[C@@]23CCC[C@@H]2CN(CC2CCOCC2)C3)c1,7.66
5,O=C1C[C@H]2[C@@H](CCN2C(=O)c2ccc[nH]2)N1CCN1CCCC1,-4.28
6,O=C(NC1CC1)[C@@H]1C[C@@H]2CCN(Cc3ccccc3)C[C@@H]2O1,-65.8
7,CC(C)NC1CCc2c(ccc(=O)n2CC2CC2)C1 (stereo not given),-76.5
8,COCc1n[nH]c2c1CN(Cc1ccccn1)C2,-102
9,COc1ccc(CN2CC[C@H](O)[C@@H]2Cc2cnn(C)c2)cc1,-81.7
10,CN(C)CCN1CCOCC2(CCCN(C(=O)c3cccn3C)C2)C1 (stereo not given),4.87
11,Cc1nc(C)n(CC2CN(Cc3cccs3)Cc3nccn3C2)n1 (stereo not given),-133
12,Cn1nc(COCC2CC2)c2c1CCN(Cc1cccs1)C2,-101
13,O=C(O)c1cc2c(nc1-c1ccoc1)CCN(CC1CCOC1)CC2 (stereo not given),-81.9
14,COCCN1CCOCC12CCN(C(=O)c1ccncc1)CC2,-71.9
15,O=C(Nc1cccnc1)[C@H]1CN(Cc2ccccn2)C[C@H]2OCC[C@@H]12,-107
16,FC1(F)CCN(Cc2ccccn2)CC12CCN(c1ncccn1)C2 (stereo not given),-95.8
17,Cn1cc(-c2cnc(N3CCOCC3)nc2)cc1C(=O)NCCC#N,-83.9
18,Cc1ccc(CN2CCC3(CC2)CC(N2CCN(C)CC2)CO3)s1 (stereo not given),-94.6
19,O=C(NC[C@]12COC[C@H]1CN(Cc1nccs1)C2)c1cscn1,-1.11
20,COc1cccc(C2c3c(n[nH]c3C)N=C3COC(=O)C32)c1O (stereo not given),65.8
21,Cc1ccc(-n2cccn2)cc1S(=O)(=O)N1C[C@H]2CC[C@@H](C1)N(C)C2,1.62
22,Cn1nc(C2CCCC2)c(-c2ccc3c(c2)OCO3)c1N,-51.5
